Screens (PubChem)
TCR-CD3 inh – human TCR-CD3 binding inhibition. TAMRA-labeled TCR probe fluorescence, biochemical. inhibition, % at 9.4 µM. 0.37% of 360,000 active. AID 651800; in the data active = inhibition above about 19%;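 also: recombinant mutant TCR 2C K166C tagged with TAMRA read by polarization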
PABP polyA inh – blocks human PABP binding to poly(A) RNA; P11940; fluorescence polarization; calls only at 35 µM; 1% of 290,000 active; AID 2014;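 also: calls also rest on retests at 20 µM and on dose response follow-up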
Target sequence (P11940 whole entry, looked up): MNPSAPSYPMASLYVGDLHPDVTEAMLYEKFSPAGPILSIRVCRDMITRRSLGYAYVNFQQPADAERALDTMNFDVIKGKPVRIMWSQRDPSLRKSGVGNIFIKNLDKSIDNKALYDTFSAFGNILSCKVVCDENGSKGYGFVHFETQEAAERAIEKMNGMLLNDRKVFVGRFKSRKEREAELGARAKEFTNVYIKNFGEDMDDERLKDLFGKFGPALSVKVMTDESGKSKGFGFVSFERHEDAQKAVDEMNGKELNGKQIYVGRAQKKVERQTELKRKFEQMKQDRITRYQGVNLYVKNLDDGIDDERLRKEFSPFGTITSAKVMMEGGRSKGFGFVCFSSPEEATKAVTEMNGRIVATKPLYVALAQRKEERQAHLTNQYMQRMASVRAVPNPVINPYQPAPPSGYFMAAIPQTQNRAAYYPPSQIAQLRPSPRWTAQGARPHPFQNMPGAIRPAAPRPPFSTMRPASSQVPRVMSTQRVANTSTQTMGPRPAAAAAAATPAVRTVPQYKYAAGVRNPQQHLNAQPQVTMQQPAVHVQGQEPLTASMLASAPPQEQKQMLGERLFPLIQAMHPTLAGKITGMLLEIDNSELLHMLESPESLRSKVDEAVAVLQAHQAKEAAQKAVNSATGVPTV
PABP1 MLLE inh – inhibitors of microRNA-mediated deadenylation, human PABP1 MLLE binding; P11940; GST-MLLE / FITC-PAM2 fluorescence polarization; inhibition, % at 20 µM; 0.36% of 360,000 active; in the data active = inhibition above about 35%, passing the limit was not always enough
eIF4H FP inh – inhibitors of RNA binding by human eIF4H | Q15056 | eIF4H fluorescence polarization binding assay | inhibition, % at 35 µM | 0.94% of 290,000 active;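 also: calls also rest on retests at 20 µM and on dose response follow-up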
RBBP9 inhibitor – blocks human serine hydrolase RBBP9; recombinant RBBP9, FP-Rh probe fluorescence polarization; inhibition, % at 7.94 µM; 0.2% of 220,000 active;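 active = inhibition above the campaign mean of all tested compounds plus 3 SD, cut at about 14% in these data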
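System: RBBP9 protein / Quantity: 2.5 µM RBBP9 dispensing solution, before mixing / Also added: Serine-hydrolase probe FP-Rh, 375 nM pre-mixing / Dosing: 7.94 µM single dose, 0.794% DMSO / Timing: enzyme-compound preincubation 30 min, then probe labeling 45 min, 25 °C / Signal: FP readout at 525/598 nm / Controls: DMSO-treated enzyme wells and wells lacking RBBP9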
Of the large screens only hits and unclear results are named; the others gave an inactive call. An excerpt weighted towards active compounds, which were near 1.6% of everything screened. Unless noted, no rule for the calls is given here.

COCCNC(=O)CSc1nc2ccccc2c(=O)n1-c1cccc(OC)c1	none
Brc1ccc2cccnc2c1	none
CC(C)OC(=O)c1nn2c(C(F)(F)F)cc(-c3ccc(Br)o3)nc2c1Br	PABP polyA inh active, eIF4H FP inh 44
COc1ccc(Br)cc1CNC(=O)C1CCN(c2nnc(N3CCCC3=O)s2)CC1	none (no result: RBBP9 inhibitor)
CN1C(=O)N(C)c2ccc(C=O)c3cccc1c23	PABP1 MLLE inh 58, eIF4H FP inh inconclusive
CC(C)(C)NC(=O)CN(Cc1cccs1)C(=O)CCN1CCc2ccccc21	none
COc1cc(/C=c2\sc3nc(=O)c(-c4ccccc4)nn3c2=O)ccc1OCCC(C)C	none
COc1cc2c(ccc3cc(OC)c(OC)c(O)c32)cc1O	TCR-CD3 inh 38.6, PABP polyA inh active, eIF4H FP inh 73.9 (no result: RBBP9 inhibitor)
COCCCNC(=O)C[C@H]1C[C@@]2(C(=O)OC)C(=C[C@H](C(C)(C)C)O[C@@H]2C)N(CCc2ccc(OC)c(OC)c2)C1=O	none (no result: PABP polyA inh, PABP1 MLLE inh, eIF4H FP inh, RBBP9 inhibitor)
CN[C@H]1C[C@@H](c2ccccc2Br)N(C(C)=O)C[C@H]1CO	none (no result: PABP polyA inh, PABP1 MLLE inh, eIF4H FP inh, RBBP9 inhibitor)
CCN(CC)CCSC(=O)C(c1ccccc1)c1ccccc1	PABP1 MLLE inh 47 (no result: PABP polyA inh, eIF4H FP inh, RBBP9 inhibitor)
CC(=O)C1=CCC(c2cccc3ccccc23)N(S(=O)(=O)c2ccc(C)cc2)C1 (stereo not given)	none (no result: PABP polyA inh, eIF4H FP inh, RBBP9 inhibitor)
O=C(COc1ccccc1)c1cn(CC(=O)N2CCOCC2)c2ccccc12	PABP polyA inh active, eIF4H FP inh 95
CC(C)c1ccccc1-n1c(SCC(=O)N2CCc3ccccc3C2)nc2ccccc2c1=O	PABP polyA inh active
CCC(SC1=NCCS1)C(=O)Nc1ccc(S(N)(=O)=O)cc1 (stereo not given)	PABP1 MLLE inh 41
CCOc1ccc2c(c1)-c1c(ssc1=S)C(C)(C)N2C(=O)CSC1=NCCS1	PABP1 MLLE inh 46
O=C(N[C@@H](Cc1cccnc1)C(=O)N1CCC[C@H]1C(=O)NCCc1ccccc1Cl)c1ccc(Cl)cc1Cl	none (no result: PABP polyA inh, PABP1 MLLE inh, eIF4H FP inh, RBBP9 inhibitor)
C=CCn1c(COc2ccc(CC)cc2)nnc1SC/C(O)=C(\C#N)c1nc2ccccc2[nH]1	PABP polyA inh active, eIF4H FP inh 66
COC(=O)c1ccc(CSc2nc3scc(-c4cccs4)c3c(=O)[nH]2)o1	PABP polyA inh active, eIF4H FP inh 54
O=C(/C=C/c1ccc(Br)o1)Nc1nccs1	PABP polyA inh active, eIF4H FP inh 56.8
O=C(N[C@@H](Cc1cccnc1)C(=O)N1CCC[C@H]1C(=O)NC1CCCC1)c1ccc(Cl)c(Cl)c1	none (no result: PABP polyA inh, PABP1 MLLE inh, eIF4H FP inh, RBBP9 inhibitor)
Cc1ccc(/C=C2/NC(=O)N(Cc3ccc(Br)cc3)C2=O)o1	none
O=C(NC12CC3CC(CC(C3)C1)C2)c1cnccn1	PABP1 MLLE inh 46
Nc1[nH]c(C(=O)c2ccccc2)c(-c2ccc(Cl)cc2)c1C(=O)c1c[nH]c2ccc(Br)cc12	none (no result: PABP polyA inh, PABP1 MLLE inh, eIF4H FP inh, RBBP9 inhibitor)
CCOC(=O)C1=C(CC)OC(N)=C(C#N)C1c1cccs1 (stereo not given)	none
O=C(CCN1CCOCC1)NNC(=S)NC(=O)c1ccccc1	PABP1 MLLE inh 38.4
O=C(/N=C1\NC(=O)C(F)(C(F)(F)F)S1)NC1CCCCC1 (stereo not given)	eIF4H FP inh 122 (no result: RBBP9 inhibitor)
CCCC1OC23CCCCC2C(C#N)(C(=N)O3)C1(C#N)C#N (stereo not given)	PABP polyA inh inconclusive, PABP1 MLLE inh 58, eIF4H FP inh inconclusive
CS(=O)(=O)N1N=C(c2ccco2)CC1c1ccco1 (stereo not given)	PABP polyA inh active, eIF4H FP inh 78 (no result: RBBP9 inhibitor)
Cc1ccc(C)n1/N=C1/NC(=O)CS1	PABP polyA inh active, eIF4H FP inh 92
N#CC1=C(N)C(C#N)(C#N)C(c2cccnc2)C2CN(C(=O)OCc3ccccc3)CC=C12 (stereo not given)	eIF4H FP inh 65.8
CS(=O)(=O)NN1C(=O)c2ccccc2NC1c1cccc(O)c1 (stereo not given)	none
NC(=O)c1c(NC(=O)c2ccccc2)sc2c1CCN(Cc1ccccc1)C2	PABP polyA inh inconclusive, eIF4H FP inh inconclusive (no result: RBBP9 inhibitor)
CCOC(=O)C(C)(C)CC#CCN(CC#Cc1ccccc1)S(=O)(=O)c1ccc(C)cc1	none (no result: PABP polyA inh, PABP1 MLLE inh, eIF4H FP inh, RBBP9 inhibitor)
Cc1ccc(O)c(NC(=S)NC(=O)/C=C/c2ccccc2)c1	PABP1 MLLE inh 41 (no result: RBBP9 inhibitor)
CCCCS(=O)(=O)N1CCCc2nc(CC)c(CC)cc21	none (no result: PABP polyA inh, PABP1 MLLE inh, eIF4H FP inh, RBBP9 inhibitor)
CN1CCN(c2cc(N3CCN(C(=O)c4ccco4)CC3)c3c4c(onc24)-c2ccccc2C3=O)CC1	PABP polyA inh active, eIF4H FP inh 92.6 (no result: TCR-CD3 inh, RBBP9 inhibitor)
CC(C)(C)c1ccc(C#C[C@@H]2C=C[C@@H](O)[C@@H](CO)O2)cc1	none (no result: PABP polyA inh, PABP1 MLLE inh, eIF4H FP inh, RBBP9 inhibitor)
Oc1cccc(Nc2nc(O)c(/C=C3\C=Nc4ccccc43)s2)c1	PABP polyA inh inconclusive, eIF4H FP inh inconclusive, RBBP9 inhibitor 17
Cc1cc(C)c2c(=O)cc(C(F)F)oc2c1	none
C[n+]1cccc2cccc([O-])c21	PABP polyA inh active
O=C1c2ccccc2-c2onc3c(N4CCN(CCO)CC4)cc(N4CCN(C(=O)c5ccco5)CC4)c1c23	PABP polyA inh active, eIF4H FP inh 83.0 (no result: RBBP9 inhibitor)
COc1ccc(N2C(=O)CC(SCCc3nc4ccccc4[nH]3)C2=O)cc1 (stereo not given)	PABP1 MLLE inh 40
O=c1cc(-c2ccc([N+](=O)[O-])cc2)nc2cc(-c3ccc(F)cc3)[nH]n12	PABP polyA inh active
CCN1c2ccccc2N(C)C1(C)c1ccccc1 (stereo not given)	PABP polyA inh active, eIF4H FP inh 84 (no result: TCR-CD3 inh)
Cc1cccc(C)c1NC(=O)CN(C)C(=O)c1cccc(S(=O)(=O)N2CCN(c3ccccc3)CC2)c1	PABP polyA inh active (no result: RBBP9 inhibitor)
CCCCC(=O)NC(=S)Nc1cc(C(=O)O)ccc1OC	none
O=C(/C=C/c1cccc([N+](=O)[O-])c1)c1cccs1	none
O=C(N/N=C/C1=C(N2CCOCC2)C(=C\c2ccccc2)/CC1)Nc1ccccc1	none
O=C(O)CCCNc1cc(N2CCN(C(=O)c3ccco3)CC2)c2noc3c2c1C(=O)c1ccccc1-3	TCR-CD3 inh 79.1, PABP polyA inh inconclusive, eIF4H FP inh inconclusive (no result: RBBP9 inhibitor)
CCc1cc2c(nc1CC)CCCN2Cc1ccc(Br)cc1	none (no result: PABP polyA inh, PABP1 MLLE inh, eIF4H FP inh, RBBP9 inhibitor)
O=C1CC(SCCc2nc3ccccc3[nH]2)C(=O)N1c1ccc(F)cc1 (stereo not given)	none
CCCC(=O)NC(=S)Nc1sc2c(c1C(N)=O)CCC2	PABP polyA inh active
O=C(O)CNC(=O)/C(=C/c1ccco1)NC(=O)/C=C/c1ccccc1	PABP polyA inh active, eIF4H FP inh 53
COc1cccc(/C=C2\SC(=S)N(c3cccnc3)C2=O)c1OC	PABP1 MLLE inh 55
c1ccc2c(c1)NCC1CCCN21 (stereo not given)	eIF4H FP inh 103.5 (no result: RBBP9 inhibitor)
C#CCN(C[C@H]1[C@H](OC(=O)Nc2cccs2)[C@H](OC(=O)Nc2cccs2)CN(C(=O)OC(C)C)N1C(=O)OC(C)C)S(=O)(=O)c1ccc(C)cc1	none (no result: PABP polyA inh, PABP1 MLLE inh, eIF4H FP inh, RBBP9 inhibitor)
CCOc1ccc(/C=c2\sc3nc(-c4ccco4)nn3c2=O)cc1OCC	PABP1 MLLE inh 43.3
O=C(COC(=O)c1c2c(nc3ccccc13)/C(=C\c1cccs1)CCC2)Nc1ccccc1	none
Cc1nc(Oc2ccccc2)c2ccsc2n1	PABP polyA inh active, eIF4H FP inh 74.7
CC[n+]1ccc(C)c2cc(S(=O)C(F)(F)F)ccc21 (stereo not given)	PABP polyA inh active, eIF4H FP inh inconclusive (no result: TCR-CD3 inh)
CCN1CCc2c(sc(NC(=O)Cc3ccccc3)c2C(N)=O)C1	none (no result: RBBP9 inhibitor)
